Assay results from different studies.
Each line is one published result; the experiments were not run side by side.
Target: NUAK family SNF1-like kinase 1 (NUAK1, Homo sapiens, UniProt O60285)
Sequence (O60285 1-661, as in one of the studies): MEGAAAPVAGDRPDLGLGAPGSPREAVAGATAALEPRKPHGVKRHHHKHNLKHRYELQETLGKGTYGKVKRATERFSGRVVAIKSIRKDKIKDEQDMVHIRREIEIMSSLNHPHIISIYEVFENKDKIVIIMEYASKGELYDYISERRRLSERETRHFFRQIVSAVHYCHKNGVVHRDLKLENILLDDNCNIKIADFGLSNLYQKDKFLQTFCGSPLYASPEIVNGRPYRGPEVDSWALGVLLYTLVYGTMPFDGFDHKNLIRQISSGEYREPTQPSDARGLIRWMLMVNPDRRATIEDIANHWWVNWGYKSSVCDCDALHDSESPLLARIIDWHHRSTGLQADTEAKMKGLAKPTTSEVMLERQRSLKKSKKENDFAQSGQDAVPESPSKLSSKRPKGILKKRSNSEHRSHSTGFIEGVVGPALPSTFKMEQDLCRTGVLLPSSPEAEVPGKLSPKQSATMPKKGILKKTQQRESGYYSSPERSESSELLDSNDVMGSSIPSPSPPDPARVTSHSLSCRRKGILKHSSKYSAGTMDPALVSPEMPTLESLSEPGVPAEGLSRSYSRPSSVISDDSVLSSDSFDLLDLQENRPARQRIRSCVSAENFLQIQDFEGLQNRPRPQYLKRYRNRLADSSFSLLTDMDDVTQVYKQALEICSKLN

C[C@H]1CC[C@H](n2c3cnccc3c3cnc(Nc4ccc5c(n4)CCN(C(=O)CO)C5)nc32)CC1
remaining signal (cell-free assay; 1 µM): 72%

C=CC(=O)N1CCC[C@@H](n2nc(-c3ccc(Oc4ccccc4)cc3)c3c(N)ncnc32)C1
inhibition (enzyme activity; inhibitor; 1 µM): 10%

CC(C)S(=O)(=O)c1ccc2nccc(Nc3ccc4sc(C5CCCC5)nc4c3)c2c1
activity vs control (enzyme activity; inhibitor; 1 µM): 108%

C#Cc1cc(-c2cc(Nc3nc(N[C@@H](C)c4ccc(F)cn4)ncc3Cl)n[nH]2)ccc1C=O
inhibition (enzyme activity; inhibitor; 0.2 µM): 17.1%

C1=C/COCc2cc(ccc2OCCN2CCCC2)Nc2nccc(n2)-c2cccc(c2)COC/1
remaining signal (cell-free assay; 0.1 µM): 39%

C=CC(=O)N1CCC([C@@H]2CCNc3c(C(N)=O)c(-c4ccc(Oc5ccccc5)cc4)nn32)CC1
inhibition (enzyme activity; inhibitor; 1 µM): 2%

COc1ccc2[nH]c3c4[nH]c5ccc(OC)cc5c4c4c(c3c2c1)C(=O)NC4=O
remaining binding (binding; 1 µM): 25%

CCCCC(=O)Nc1ccc(-c2ccc3ncn(CCC)c(=O)c3c2)cn1
remaining binding (binding; competition with immobilised ligand; 0.5 µM): 73%
